Compound activity deposited in PubChem BioAssay by Johns Hopkins Ion Channel Center.
MrgX1 antagonist = blocks BAM8-22 activation of human MrgX1 receptor | Q96LB2 | MRGX1-HEK293 calcium flux, Fluo-4, BAM8-22 antagonism; hits give low values | B-score at 10 µM | hit rate 1.3% among 310,000 | AID 588676;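 active = calcium-response B-score plate-corrected more than 3 library SD below zero, starting fluorescence within 5 deviations, no agonist response on first addition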;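 also: peak minus trough fluorescence over baseline after final BAM8-22 challenge near maximal dose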
Target sequence (Q96LB2 whole entry, looked up): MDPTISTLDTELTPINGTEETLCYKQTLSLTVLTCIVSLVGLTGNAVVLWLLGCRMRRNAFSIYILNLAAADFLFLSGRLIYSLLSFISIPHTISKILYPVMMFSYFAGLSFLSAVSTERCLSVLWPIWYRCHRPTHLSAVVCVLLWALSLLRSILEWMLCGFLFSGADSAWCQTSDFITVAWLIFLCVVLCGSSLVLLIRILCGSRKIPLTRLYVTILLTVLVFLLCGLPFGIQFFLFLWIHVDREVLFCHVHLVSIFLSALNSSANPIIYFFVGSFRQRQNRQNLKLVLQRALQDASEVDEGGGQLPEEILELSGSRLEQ
RGS4 act = potentiators or activators of RGS4; B-score at 10 µM; hit rate 0.92% among 310,000; AID 463111; HEK293 M3R/inducible RGS4, carbachol calcium flux Fluo4; hits give low values;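 active = B-score of the integrated calcium signal more than 4 SD below the library mean, with starting fluorescence not abnormally high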;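 also: negative B-score means reduced calcium response which marks RGS4 activation or potentiation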
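System: HEK293 FlpIn-TREx cells, stable M3R, doxycycline-inducible RGS4. Timing: overnight RGS4 induction, 30 min dye load 37 °C, 20 min compound RT. Also added: carbachol, ECmax concentration. Measured by: Fluo4 fluorescence kinetic imaging of calcium. Evaluation: integrated calcium ratio converted to B score.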
MrgX1 PAM = human MrgX1 positive allosteric modulation, primary screen. Q96LB2. MrgX1-HEK293, Fluo-4 calcium flux, FDSS; hits give high values. B-score at 10 µM. hit rate 0.63% among 310,000. AID 588675;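 active = plate-corrected calcium response at least 3 library SD above typical, normal starting fluorescence, not activating the receptor alone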;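 also: compound read alongside a low EC10 to EC30 dose of BAM8-22 agonist; peak minus trough fluorescence over baseline measured at the second addition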
RGS4 block = inhibitors of human RGS4 | HEK293 M3R/RGS4 inducible, Fluo-4 calcium flux; hits give high values; triggered by carbachol at its EC20 | AID 463165 | P49798 | hit rate 0.45% among 310,000 | B-score at 10 µM;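 active = B-score, a plate-corrected calcium signal, over three deviations above library mean, with baseline fluorescence within five deviations of library mean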;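 also: RGS4 expression induced by doxycycline in cells with stable M3 receptor; B-score is computed from the integrated fluorescence ratio over baseline after carbachol; higher B-score means a larger calcium signal and so more RGS4 inhibition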
Target sequence (P49798 whole entry, looked up): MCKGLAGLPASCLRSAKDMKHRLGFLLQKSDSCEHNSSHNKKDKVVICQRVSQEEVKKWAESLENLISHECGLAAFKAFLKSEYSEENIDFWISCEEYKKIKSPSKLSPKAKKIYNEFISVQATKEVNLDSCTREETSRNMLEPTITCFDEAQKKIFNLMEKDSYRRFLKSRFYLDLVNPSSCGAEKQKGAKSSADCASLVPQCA
MrgX1 agonist = agonists of human MrgX1 receptor. MrgX1-HEK293 cells, Fluo-4 calcium fluorescence, agonist mode; hits give high values. B-score at 10 µM. hit rate 0.44% among 310,000. AID 588627;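 active = calcium response B-score plate-corrected fluorescence ratio at least 3 library SD, with starting fluorescence B-score inside 5 SD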
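System – MrgX1-expressing HEK293 cells · Incubation – cells plated overnight, dye loaded 0.5 h 37 °C, 0.5 h room temperature · Technique – kinetic Fluo-4 NW fluorescence of intracellular calcium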
* hit, by the source's call; i = inactive; . = not tested or not shown. The list is not random: actives were taken first. Their share in the collection is about 3.5%.

SMILES	MrgX1 antagonist	RGS4 act	MrgX1 PAM	RGS4 block	MrgX1 agonist
CCN(NC(=O)C(O)(c1ccc(F)cc1)c1ccc(F)cc1)C(=O)c1ccccc1	-5.8*	i	i	i	i
CC(C)(C)NC(=O)CCN(/N=C/c1ccc([N+](=O)[O-])o1)C1=NS(=O)(=O)c2ccccc21	i	.	i	.	i
CCN(CC(=O)Nc1cccc(OC)c1)CC(=O)Nc1ccc(C)cc1Cl	i	i	i	i	i
CCOC(=O)C1CCCN(C(=O)c2cc(Nc3ccc(OC)c(OC)c3)nc3ccccc23)C1 (configuration not stated)	i	i	i	i	i
Cc1ccc(S(=O)(=O)N2CCC(C(=O)N/N=C/c3ccccc3[N+](=O)[O-])CC2)cc1	i	i	i	i	i
CC(=O)c1cccc(Oc2cc(NN3CCCCC3)c([N+](=O)[O-])cc2[N+](=O)[O-])c1	i	-7.3*	i	i	i
CSc1nsc(SCC(=O)Nc2ccc(C(N)=O)cc2)n1	i	i	i	i	i
COc1ccc(-c2csc(NC(=O)CSc3n[nH]c(C)n3)n2)cc1	i	i	6.9*	i	i
COc1cc(/C=N/NC(=O)CSc2ccccn2)ccc1OC(C)C	i	i	i	i	i
O=C1N=C(N2CCc3ccccc3C2)S/C1=C\c1cccc(O)c1	i	-8.3*	i	i	i
NC(N)=N/N=C/c1ccc2cccc(OCc3ccccc3)c2n1	-5.3*	i	i	i	i
Cc1ccc2nc(SC(C)C(=O)NCc3ccc4c(c3)OCO4)[nH]c2c1 (configuration not stated)	i	i	i	i	i
COC(=O)c1[nH]c2cc(C)ccc2c1NC(=O)CN1CCCc2ccccc21	i	-7.3*	i	i	i
O=[N+]([O-])c1ccc2nc(NS(=O)(=O)c3ccc(Cl)cc3)sc2c1	i	i	11*	i	i
CCCOc1ccc(C2C(C(=O)c3ccco3)=C(O)C(=O)N2CCCn2ccnc2)cc1 (configuration not stated)	-7.5*	i	i	i	i
COc1ccc(Oc2cc(NN3CCCCC3)c([N+](=O)[O-])cc2[N+](=O)[O-])cc1OC	i	-8.2*	i	i	i
CCNC(=S)NNC(=O)c1cc(-c2cc(C)ccc2C)nc2ccccc12	i	i	i	i	i
Cc1c(NC(=O)c2cc(-c3cccs3)nc3ccccc23)c(=O)n(-c2ccccc2)n1C	i	i	i	i	i
Cn1c(=O)c(C(=O)COC(=O)c2cc(C(F)(F)F)nc3c(C(F)(F)F)cccc23)c(N)n(CC2CC2)c1=O	-7.5*	-8.9*	i	i	i
Cc1cc(/C=c2\sc3nc4ccccc4n3c2=O)c(C)n1-c1ccc(C(=O)O)cc1	.	-7.3*	.	i	.
O=C1C=C(N2CCCCCC2)C(=O)N1c1ccc(Cl)cc1	i	-7*	i	i	i
COc1ccc2oc(=O)c(C(=O)NCc3ccc4c(c3)OCO4)cc2c1	-6.1*	i	i	i	i
O=[N+]([O-])c1ccc(/C([O-])=C(/C(=S)NCc2ccco2)[n+]2ccccc2)cc1	i	i	i	i	i
Cc1cccc(OCC(O)Cn2c(N3CCCCC3)nc3c2c(=O)n(C)c(=O)n3C)c1 (configuration not stated)	i	i	7.2*	i	i
CCc1ccc(NC(=O)CS(=O)CC(=O)NCC2OCCc3ccccc32)cc1 (configuration not stated)	i	i	i	i	i
SMILES	MrgX1 antagonist	RGS4 act	MrgX1 PAM	RGS4 block	MrgX1 agonist
FC(F)(F)c1ccc(NC(=S)NCc2ccccc2)cc1	i	i	i	i	i
CC(=O)c1ccccc1Oc1cc(NN2CCCCC2)c([N+](=O)[O-])cc1[N+](=O)[O-]	i	-8.3*	i	i	i
CCNCC(=O)N1c2ccccc2CCc2ccc(NC(=O)OC(C)C)cc21	i	i	i	i	i
Cc1nnc2sc(SCc3ccc(Cl)cc3)nn2c1=O	-6.6*	i	i	i	i
COc1ccccc1OCCCN1C(=O)C(=O)c2cccc(C)c21	i	i	i	i	28*
CCOC(=O)Cc1nnc(NC(=O)CSc2ncc(-c3ccccc3)nn2)s1	i	i	i	i	i
O=C(CN1C(=O)NC2(CCCCC2)C1=O)Oc1ccc2c(C(F)(F)F)cc(=O)oc2c1	i	i	i	i	i
CCN1/C(=C/c2cccc[n+]2C)Sc2ccc(OC)cc21	-6.1*	-7.5*	i	i	i
CSCC[C@H](NC(=O)OC(C)(C)C)C(=O)N1CCC(C(=O)N[C@@H](C)C(=O)NCc2ccc(F)cc2)CC1	i	i	i	i	i
CS(=O)(=O)c1cccc(-c2nnc(NC(=O)C3=COCCO3)o2)c1	-4.9*	i	i	i	i
Cc1ccc(NC(=O)CN(C)C(=O)c2ccccc2Sc2ccccc2C#N)cc1	i	i	i	i	i
COC(=O)c1ccccc1NC(=O)COc1ccccc1[N+](=O)[O-]	-4.6*	i	i	i	i
CC(C)NC(=O)c1ccccc1NC(=O)Cc1ccc([N+](=O)[O-])cc1	i	i	i	i	i
CCCCCOc1ccc(CSC(=N)N)cc1[N+](=O)[O-]	i	-7.8*	i	i	49*
O=C(Cc1ccc(F)cc1)NCCS(=O)(=O)N1CCN(c2cccc(Cl)c2)CC1	i	i	i	i	i
N=c1c2c(-c3ccccc3)c(-c3ccccc3)n(Cc3ccccc3)c2ncn1CCCn1ccnc1	i	i	i	i	i
Cc1sc2ncnc(N3CCC(C(=O)NNC(=O)COc4ccccc4F)CC3)c2c1C	i	-7.7*	i	i	i
Cc1cnc(Sc2ncccc2[N+](=O)[O-])nc1	i	i	i	i	i
CC(=O)c1ccc(N2CCN(C(=O)c3cc(-c4ccncc4)nc4ccc(Cl)cc34)CC2)cc1	i	-7.4*	i	i	i
O=C1CC(NS(=O)(=O)c2cc(F)ccc2F)CN1c1ccc2c(c1)OCCO2 (configuration not stated)	i	i	i	i	i
Cc1ccc(NC(=O)CCC(=O)c2cccs2)cc1F	i	i	i	i	i
CS(=O)(=O)C1=NN2C(=N)/C(=C\c3ccc(OC(=O)c4ccco4)cc3)C(=O)N=C2S1	i	i	12*	i	i
